ChEMBL document CHEMBL1146084, “Discovery of orally efficacious melanin-concentrating hormone receptor-1 antagonists as antiobesity agents. Synthesis, SAR, and biological evaluation of bicyclo[3.1.0]hexyl ureas” (J Med Chem, 2006)
pKi: −log10 of the molar value. Calls of active or inactive are those of the source. No cut-off for these calls is given here.

What was measured:
[1] = biological target: T1, Melanin-concentrating hormone receptor 1 (Homo sapiens, UniProt Q99705); assay: Inhibition of MCH-mediated calcium influx in CHO cells expressing human MCHR1 by FLIPR assay; format: functional, cell-based
T1 sequence (Q99705 whole entry): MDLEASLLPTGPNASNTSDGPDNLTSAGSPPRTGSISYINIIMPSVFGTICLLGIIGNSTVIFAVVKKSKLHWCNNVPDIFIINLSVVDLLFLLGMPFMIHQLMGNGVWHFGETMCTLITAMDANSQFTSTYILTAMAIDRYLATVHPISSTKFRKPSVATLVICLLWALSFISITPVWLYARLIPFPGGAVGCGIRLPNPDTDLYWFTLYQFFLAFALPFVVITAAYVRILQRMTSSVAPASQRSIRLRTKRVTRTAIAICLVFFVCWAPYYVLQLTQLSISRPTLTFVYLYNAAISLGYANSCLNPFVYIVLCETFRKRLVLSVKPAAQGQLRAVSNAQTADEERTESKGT
Outline: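 After two washes, treated with vehicle (buffer, 2% DMSO) or compound, then stimulated with 30 nM MCH; intracellular Ca²⁺ change read by FLIPR.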

Mus musculus [2] = assay: Change in body weight of C57BL/6N DIO mouse relative to control after 28 days at 30 mg/kg, po; format: functional
Outline: (§1)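 DIO male C57Bl/6NCrl:BR mice (45%-fat diet, individually housed), acclimated to vehicle dosing, given compound orally once daily in 20% HPβCD for 5 or 28 days, n = 11/group. Body weight (to 0.1 g) and food intake from preweighed 3-3.5 g pellets (to 0.01 g) recorded daily; cumulative intake and % weight change at endpoint versus vehicle, ± SEM.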

Rattus norvegicus [3] = assay: Bioavailability in rat at 10 mg/kg, iv or po; format: ADME, organism-based; settings: in vivo
Rattus norvegicus [4] = assay: Volume of distribution in rat at 10 mg/kg, iv or po; format: ADME, organism-based; set-up: dose 10 mg/kg, route oral; settings: in vivo
[5] = Half life in rat at 10 mg/kg, iv; format: ADME, organism-based; set-up: dose 10 mg/kg, route intravenous; settings: in vivo
Mus musculus [6] = assay: Reduction of cumulative food intake in C57BL/6N DIO mouse relative to control after 5 days at 30 mg/kg, po; format: functional; outline: as §1
Mus musculus [7] = assay: Reduction of food intake in orally dosed C57BL/6N DIO mouse after 2 hrs at 30 mg/kg relative to control; format: functional; settings: route oral
Outline: (§2)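 Male C57Bl/6NCrl:BR mice made obese on a 45%-fat diet, individually housed, 12 h light/dark, 22 °C; acclimated to oral 20% hydroxypropyl-β-cyclodextrin vehicle for 2-3 days. Single oral 30 mg/kg dose in 20% HPβCD; food intake weighed to 0.01 g at 2, 6 and 24 h, expressed as % of vehicle ± SEM.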

Mus musculus [8] = assay: Reduction of cumulative food intake in C57BL/6N DIO mouse relative to control after 28 days at 10 mg/kg, po; format: functional; outline: as §1
[9] = biological target: Melanin-concentrating hormone receptor 1 (Mus musculus) (UniProt Q8JZL2); assay: Receptor occupancy ex vivo by displacement of [125I]S36057 binding from MCHR1 in C57BL/6N mouse brain after 6 hrs at 30 mg/kg, po; format: functional, organism-based; set-up: dose 30 mg/kg
Sequence of Melanin-concentrating hormone receptor 1 (Mus musculus) (Q8JZL2 whole entry): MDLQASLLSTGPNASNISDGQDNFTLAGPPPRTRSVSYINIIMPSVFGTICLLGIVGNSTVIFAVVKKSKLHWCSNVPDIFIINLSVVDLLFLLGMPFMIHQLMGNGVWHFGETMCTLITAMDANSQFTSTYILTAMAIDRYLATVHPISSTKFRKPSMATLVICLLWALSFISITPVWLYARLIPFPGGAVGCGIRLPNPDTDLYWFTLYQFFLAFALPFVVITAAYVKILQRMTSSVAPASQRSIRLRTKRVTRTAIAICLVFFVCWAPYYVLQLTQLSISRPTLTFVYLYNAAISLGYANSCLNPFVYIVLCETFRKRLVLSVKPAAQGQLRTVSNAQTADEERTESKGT
Outline: (§3)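 Male C57Bl/6NCrl:BR mice given vehicle (HPβCD) or compound orally; killed by CO2 at 6 or 24 h post-dose (chronic studies: 24 h after last daily dose, n = 3/group). 16 µm frozen caudate putamen sections incubated 30 min at room temperature with 700 pM [125I]-S36057 in MCH-R1 binding buffer; 1 µM MCH defines nonspecific binding. Phosphorimager quantitation; % inhibition versus vehicle.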

[10] = biological target: T1, Melanin-concentrating hormone receptor 1; assay: Displacement of [125I]MCH from human MCHR1 expressed in CHO cell; format: cell-based
Mus musculus [11] = assay: Reduction of food intake in orally dosed C57BL/6N DIO mouse after 24 hrs at 30 mg/kg relative to control; format: functional; outline: as §2
[12] = biological target: Melanin-concentrating hormone receptor 1 (Mus musculus) (UniProt Q8JZL2); settings: C57BL/6N, Brain, 10 mg/kg
Mus musculus [13] = assay: Reduction of cumulative food intake in C57BL/6N DIO mouse relative to control after 5 days at 10 mg/kg, po; format: functional; outline: as §1
[14] = biological target: Melanin-concentrating hormone receptor 1 (Mus musculus) (UniProt Q8JZL2); assay: Receptor occupancy ex vivo by displacement of [125I]S36057 binding from MCHR1 in C57BL/6N mouse brain after 24 hrs at 30 mg/kg, po; format: functional, organism-based; set-up: dose 30 mg/kg; outline: as §3
Rattus norvegicus [15] = assay: (§4) AUC (0-24h) in rat at 10 mg/kg, po; format: ADME, organism-based, Plasma; set-up: time < 24 hr, dose 10 mg/kg, route oral; settings: in vivo, 24 h
Mus musculus [16] = assay: Change in body weight of C57BL/6N DIO mouse relative to control after 5 days at 10 mg/kg, po; format: functional; outline: as §1
Mus musculus [17] = assay: Change in body weight of C57BL/6N DIO mouse relative to control after 28 days at 10 mg/kg, po; format: functional; outline: as §1
Mus musculus [18] = assay: Reduction of cumulative food intake in C57BL/6N DIO mouse relative to control after 28 days at 30 mg/kg, po; format: functional; outline: as §1
Mus musculus [19] = assay: Change in body weight of C57BL/6N DIO mouse relative to control after 5 days at 30 mg/kg, po; format: functional; outline: as §1
Mus musculus [20] = assay: Reduction of food intake in orally dosed C57BL/6N DIO mouse after 6 hrs at 30 mg/kg relative to control; format: functional; settings: route oral; outline: as §2
Rattus norvegicus [21] = assay: AUC (0-6h) in rat at 10 mg/kg, po; format: ADME, organism-based, Plasma; set-up: time < 6 hr, dose 10 mg/kg, route oral; settings: in vivo, 6 h
[22] = as §4; format: ADME, organism-based, Plasma; set-up: time < 24 hr, dose 10 mg/kg, route oral; settings: plasma
[23] = Ratio of drug level in brain against plasma in rat after 6 hrs at 10 mg/kg, po; format: ADME, organism-based; set-up: dose 10 mg/kg, route oral

SMILES: CN1CCN(CCCN(C(=O)Nc2ccc(F)c(C(F)(F)F)c2)[C@@H]2CC[C@]3(c4ccc(C#N)cc4)C[C@H]23)CC1 (relative stereo)
- Kb [1]: 1.9 nM
- Activity (Mus musculus [2]): -9.83%
- F (Rattus norvegicus [3]): 27%
- Vdss (Rattus norvegicus [4]): 5.6 L/kg
- half-life [5]: 4 h
- Activity (Mus musculus [6]): 11.7 g
- Food intake (% of vehicle) (Mus musculus [7]): 77.3%
- Activity (Mus musculus [8]): 87 g
- Activity [9]: 99%
- pKi [10]: 8.57
- Food intake (% of vehicle control) (Mus musculus [11]; route oral): 78.1%
- inhibition [12]: > 65%
- Activity (Mus musculus [13]): 14.9 g
- Activity [14]: 58%
- AUC (Rattus norvegicus [15]): 3.9 µM·h
- Activity (Mus musculus [16]): -2.26%
- Activity (Mus musculus [17]): -1.48%
- Activity (Mus musculus [18]): 79.4 g
- Activity (Mus musculus [19]): -6.04%
- Food intake (% of vehicle control) (Mus musculus [20]): 76%
- AUC (Rattus norvegicus [21]): 0.642 µg·h/mL

SMILES: N#Cc1cccc([C@]23CC[C@@H](N(CCN4CC[C@@H](O)C4)C(=O)Nc4ccc(F)c(Cl)c4)C[C@H]2C3)c1
- Activity [9]: 58%
- Activity (Mus musculus [11]): inactive
- AUC(0-t) at 24 h [22]: 14 µM·h
- Kp at 6 h [23]: 0.7

SMILES: N#Cc1cccc([C@]23CC[C@@H](N(CCN4CC[C@H](O)C4)C(=O)Nc4ccc(F)c(C(F)(F)F)c4)C[C@H]2C3)c1
- Kb [1]: 11 nM
- Activity [9]: 73%
- pKi [10]: 7.82
- Activity (Mus musculus [11]): Active
- AUC(0-t) at 24 h [22]: 16.4 µM·h
- Kp at 6 h [23]: 1.1
